The full list was thinned out, with hits kept by preference.
Myeloid diff MLP = myeloid differentiation induction; 360,000 tested, 1% active; ER-HoxA9 myeloid progenitors, lysozyme-GFP differentiation, flow cytometry; calls only at 10 µM;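 active = normalized GFP-positive differentiation at or above the plate's own cutoff, the solvent-only control mean plus 3 SD; inconclusive = no clear call, values can overlap the other calls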;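 also: cells exposed to compound for four days before flow analysis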
XiGFP reactiv = activators of X-chromosome reactivation in mouse fibroblasts. activation, % at 7.58 µM. AID 743238. 360,000 tested, 0.055% active. XiGFP mouse fibroblasts, % GFP-positive cells imaging, 3 d; cells co-treated with 5-aza-dC sensitizer; scaled so ellipticine positive control = 100%;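 active = mean normalized replicate activation at least 10% and every replicate at or above 10%; inconclusive = only one of the two criteria met; inactive = mean below 10% and not all replicates reach 10%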;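 also: 0% = median of on-plate neutral control wells and 100% = ellipticine 6 µM median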
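System: 68-5-11 XiGFP fibroblast line; Timing: 3 days compound exposure; Compound dosing: one concentration, pinned; Benchmarks: positive control ellipticine, 6 µM final; Buffer or medium: DMEM containing 5-aza-dC.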
ABCB6 inh 2 = blocks the human ABCB6 transporter; Q9NP58; K562-ABCB6 porphyrin accumulation, flow cytometry, 1 h; hits give low values; fluorescence ratio to DMSO, % at 10 µM; 360,000 tested, 0.19% active;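 active = fluorescence ratio to DMSO below 75%, the collection mean minus 3 SD; inconclusive = too few cells collected in the well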;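 also: signal is porphyrin accumulated inside mitochondria; 100% equals median channel fluorescence of DMSO control wells; lower ratio means ABCB6 inhibition with less porphyrin fluorescence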
Target sequence (Q9NP58 whole entry, looked up): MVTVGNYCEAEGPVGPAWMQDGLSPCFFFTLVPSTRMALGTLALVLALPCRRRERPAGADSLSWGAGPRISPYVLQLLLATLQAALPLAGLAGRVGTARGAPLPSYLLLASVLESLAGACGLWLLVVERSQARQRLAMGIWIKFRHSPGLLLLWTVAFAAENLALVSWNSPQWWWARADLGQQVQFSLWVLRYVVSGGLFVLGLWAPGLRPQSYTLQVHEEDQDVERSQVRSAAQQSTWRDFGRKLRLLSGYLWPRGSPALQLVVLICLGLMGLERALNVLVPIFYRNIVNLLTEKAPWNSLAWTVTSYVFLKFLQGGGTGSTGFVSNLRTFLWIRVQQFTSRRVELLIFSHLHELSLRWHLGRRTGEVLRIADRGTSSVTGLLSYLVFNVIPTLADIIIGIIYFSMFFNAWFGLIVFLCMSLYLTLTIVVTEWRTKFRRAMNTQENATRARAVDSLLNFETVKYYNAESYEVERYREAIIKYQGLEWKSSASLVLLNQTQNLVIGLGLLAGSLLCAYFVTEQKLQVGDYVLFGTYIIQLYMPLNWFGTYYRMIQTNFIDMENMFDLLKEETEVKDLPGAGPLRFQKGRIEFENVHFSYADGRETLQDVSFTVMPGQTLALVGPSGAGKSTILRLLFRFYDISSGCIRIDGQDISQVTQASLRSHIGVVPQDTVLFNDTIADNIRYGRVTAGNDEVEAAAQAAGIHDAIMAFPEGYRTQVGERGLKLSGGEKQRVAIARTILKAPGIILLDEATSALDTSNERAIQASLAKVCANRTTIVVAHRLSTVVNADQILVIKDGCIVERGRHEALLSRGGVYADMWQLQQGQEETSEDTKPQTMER
* marks the source's active call; other numbers are inactive results; i = inactive; ? = inconclusive; / = no result shown; + = active, no number.

SMILES | Myeloid diff MLP | XiGFP reactiv | ABCB6 inh 2
CSc1ccccc1-n1nnnc1SCC(=O)NCc1cccs1 | i | / | 97
CCc1ccc(C2=CC(c3cc(Br)ccc3F)n3ncnc3N2)cc1 (stereo not given) | + | / | 99
CN(C)C(=O)C[C@@H]1CC[C@H]2[C@H](COc3ccc(NC(=O)NCc4ccccc4)cc3C(=O)N2C)O1 | / | 0 | /
O=C(C[C@H]1CC[C@@H]2[C@H](COC[C@H](O)CN2C(=O)c2ccncc2)O1)NCc1ccc(-c2ccccc2)cc1 | / | 0 | /
Cc1ccc(C)c(CSC2=NN3CCCC(=O)N=C3S2)c1 | i | 19* | 96
CC1CCN(c2ccc3nnc(CCC(=O)NCC(C)c4ccccc4)n3n2)CC1 (stereo not given) | i | 0 | 99
O=C(CCCCCn1c(=S)[nH]c2ccc(N3CCOCC3)cc2c1=O)NC1CCN(Cc2ccccc2)CC1 | i | 0 | 97
O=C(C[C@H]1C[C@@H]2c3cc(NS(=O)(=O)c4ccc(F)cc4)ccc3O[C@@H]2[C@@H](CO)O1)NCC1CC1 | / | 0 | /
O=C(C[C@@H]1C=C[C@@H](NS(=O)(=O)c2ccc(F)cc2)[C@@H](CO)O1)NCc1ccncn1 | / | 0 | /
O=C(Nc1ccc(Cl)c(Cl)c1)c1ccc(Cl)c(Cl)c1 | i | 0 | 96
C#CC(=O)N(c1cc(OC)ccc1OC)C(C(=O)NC1CCCC1)c1cccs1 (stereo not given) | i | / | 64*
N#CC(C#N)=c1ccc2c(c1)NC1(CCCCC1)N=2 | + | / | 115
COc1ccc(-c2sc3cc4c(cc3c2C#Cc2cncn2C)OCO4)cc1 | / | 0 | 105
C=CCn1c(C)cc(-c2csc(N)n2)c1C | i | / | 105
C[C@H]1CN([C@@H](C)CO)C(=O)Cc2cc(NS(=O)(=O)c3cccs3)ccc2O[C@H]1CN(C)Cc1ccc(C(=O)Nc2ccccc2N)cc1 | / | 0 | /
Cc1ccc(S(=O)(=O)N[C@H]2CC[C@@H](CC(=O)NCc3ccccc3F)O[C@@H]2CO)cc1 | / | 0 | /
CC(C)(C)n1ncc2c(=O)n(CC(=O)NCc3ccc(F)cc3)cnc21 | + | / | 99
CNC(=O)C[C@H]1CC[C@@H]2[C@H](COc3ccc(NC(=O)Nc4ccccc4)cc3C(=O)N2C)O1 | / | 0 | /
CC(=O)N(C)C[C@@H]1Oc2ncc(C#Cc3ccc(F)cc3)cc2C(=O)N([C@H](C)CO)C[C@H]1C | / | -1 | /
Cc1ccc(OCC(O)Cn2c(=N)n(Cc3ccccc3)c3ccccc32)cc1 (stereo not given) | + | / | 95
CCN1C(=O)C(O)(C2COC(C)(C)CC2=O)c2ccccc21 (stereo not given) | i | / | 106
N#Cc1cc2c(=O)n3ccccc3nc2n(Cc2cccnc2)c1=O | i | 0 | 97
Nn1c(SCC(=O)N2CCOCC2)nnc1-c1ccc(Cl)cc1Cl | i | / | 83
C=CCn1c(=O)/c(=C2/SC(C)=C(C)N2CC)s/c1=C1/C(=O)N(CC)C(=S)N1c1ccccc1 | + | / | 106
COc1ccc(NC(=O)N(C)C[C@@H]2OCCCC[C@H](C)Oc3ccc(NS(=O)(=O)c4ccc(C)cc4)cc3C(=O)N([C@H](C)CO)C[C@@H]2C)cc1 | / | 0 | /
SMILES | Myeloid diff MLP | XiGFP reactiv | ABCB6 inh 2
COc1ccc(CNC(=O)CSc2nnc3nc(C)cc(C)n23)cc1OC | + | 0 | 96
COCCCNC(=O)C[C@H]1C[C@H](C(=O)N2CCCCC2)[C@@]2(C)c3[nH]c4ccc(Cl)cc4c3CCN2C1=O | + | / | 98
C[C@@H]1CN([C@@H](C)CO)C(=O)c2cccc(NC(=O)Nc3ccccc3)c2O[C@H]1CN(C)CC1CC1 | / | 0 | /
COCC#Cc1ccc2c(c1)O[C@@H](CN(C)S(=O)(=O)c1cccc(OC)c1)[C@@H](C)CN([C@@H](C)CO)S2(=O)=O | / | -1 | /
O=C(Cc1ccccc1)N1C[C@H]2[C@@H](c3ccccc31)[C@@H](CO)N2C(=O)C1CCCC1 | / | 0 | /
COc1cc(/C=C(\C#N)C(=O)c2ccc(O)c(O)c2)cc(I)c1O | + | 0 | 106
C[C@@H]1CN([C@@H](C)CO)C(=O)c2c(c3ccccc3n2C)-c2ccccc2CO[C@@H]1CN(C)CC1CC1 | / | 0 | /
COc1cc(C#Cc2c(-c3cncn3C)n(C)c3ccc(-c4ccc(OC)nc4)cc23)cc(OC)c1 | i | 0 | 99
C[C@@H]1CCCCO[C@@H](CN(C)C(=O)Cc2ccccc2)[C@H](C)CN([C@@H](C)CO)C(=O)c2cc(NS(=O)(=O)c3ccc(Cl)cc3)ccc2O1 | / | 0 | /
Cn1cnc(S(=O)(=O)N[C@@H]2C=C[C@@H](CC(=O)NCC3CCCCC3)O[C@H]2CO)c1 | / | 0 | /
COC(=O)c1cc(OC)c(OC)cc1NC(=O)c1c(-c2ccccc2)noc1C | + | / | 108
CCOC(=O)c1c(NC(=O)COc2cccc3c2CCN(C)C3=O)sc2c1CCC2 | + | 0 | 92
COC(=O)c1cccc(NC(=O)/C=C/c2ccc([N+](=O)[O-])cc2)c1 | i | 0 | 98
CCC(=O)Nc1ccc2c(c1)C(=O)N(C)C[C@H](OC)[C@@H](C)CN(CCc1ccccc1)[C@@H](C)CO2 | / | 0 | /
CCN1/C(=C/C(=O)c2ccco2)Sc2ccccc21 | i | / | 113
c1cn2c(NC3CCCCC3)c(-c3ccc(SC4CCCCC4)cc3)nc2cn1 | i | 0 | 116
COc1cccc(CN2CC3(CCN(C(=O)Nc4c(C)noc4C)CC3)c3c([nH]c4cc(OC)ccc34)[C@@H]2CO)c1 | / | 0 | /
COC(=O)Nc1nc2ccc(-c3n[nH]c(=O)c4ccccc34)cc2[nH]1 | + | 1 | 104
CCCNC(=O)Cn1c(=O)/c(=C/c2ccc(-c3ccc([N+](=O)[O-])cc3)o2)s/c1=C\C(=O)C(C)(C)C | + | 0 | i
O=C(Cc1ccccc1)N1CC[C@@H]2[C@H](CO)Nc3ccc(C#Cc4cccc(F)c4)cc3[C@@H]21 | / | 0 | /
N#C/C(=N\Nc1ccc(S(=O)(=O)N2CCOCC2)cc1)C(N)=S | + | 0 | 97
C[C@@H]1CN([C@@H](C)CO)C(=O)c2cccc(NC(=O)c3ccncc3)c2O[C@@H]1CN(C)C(=O)Nc1ccc(C(F)(F)F)cc1 | / | 0 | /
Cc1nn(C)c(C)c1S(=O)(=O)N(CC(=O)N1CCc2ccccc21)c1ccc(C(C)C)cc1 | + | 0 | 79
CN(C(=O)c1ccccc1NC(=O)C(F)(F)F)c1ccccc1 | i | / | 60*
C[C@@H]1CCCCO[C@@H](CN(C)C)[C@@H](C)CN([C@H](C)CO)C(=O)c2cc(NC(=O)Cc3ccccc3)ccc2O1 | / | 0 | /
SMILES | Myeloid diff MLP | XiGFP reactiv | ABCB6 inh 2
CC1=N/C(=C/c2cccnc2)C(=O)O1 | i | 0 | 85
O=C1/C(=C/c2ccc(N3CCOCC3)o2)SC(=Nc2ccccc2)N1CCc1c[nH]c2ccccc12 | + | / | i
COCCn1c(N)c(C(=O)NCC2CCCO2)c2nc3ccccc3nc21 (stereo not given) | i | / | 96
CC1(c2ccccc2)NC(=O)N(CC(=O)Nc2ccc([N+](=O)[O-])cc2)C1=O (stereo not given) | i | 0 | 100
Cc1ccc(CC(CC(=O)O)C(=O)NCC23CC4CC(CC(C4)C2)C3)cc1 (stereo not given) | i | 0 | 125
Cc1onc(-c2c(F)cccc2Cl)c1C(=O)Nc1nnc(C(F)(F)F)s1 | i | 0 | 103
Cc1ccccc1CN1CCN(C(C)C(=O)NNC(=O)c2ccc(F)cc2)CC1 (stereo not given) | i | 0 | 96
O=C(N1CCN(c2ccccc2)CC1)C1(S(=O)(=O)c2ccc(Cl)cc2)CC1 | + | 0 | 95
